By MIC is commonly meant the lowest concentration found to suppress growth.

One experiment relates to Giardia intestinalis. In words: Antiparasitic activity against Giardia lamblia WB trophozoites after 24 to 48 hrs by CellTiter-Glo luminescent cell viability assay. To be noted: Giardia duodenalis. A general note: Cellular ATP, detected with luciferase, serves as a proxy for viable cell number.
Another experiment relates to Clostridioides difficile. Nature of the experiment: Antibacterial activity against Clostridium difficile 630 ATCC BAA-1382 by broth microdilution assay. The experiment is classed as functional. A digest of the protocol: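 Broth microdilution run essentially per an earlier report. MIC taken as the lowest concentration with no visible growth. Replicates typically agreed within one 2-fold dilution. The median MIC is reported, with a range where the median fell between two tested concentrations.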

Experiment [1] relates to Mycobacterium tuberculosis. In words: Antibacterial activity against non-replicating Mycobacterium tuberculosis H37Rv after 5 days under hypoxic condition by resazurin dye-based fluorescence assay. The experiment is classed as functional. To be noted: 120 h. Summed up: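 Same H37Rv inoculum (OD600 0.001, ~2 x 10^4 CFU/mL) in 7H9S with serially diluted compound. Plates held 5 days at 0.1% oxygen, then resazurin plus Tween-80 added.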

In a further experiment the test system is Entamoeba histolytica. Nature of the experiment: Antiparasitic activity against Entamoeba histolytica HM-1:IMSS trophozoites after 24 to 48 hrs by CellTiter-Glo luminescent cell viability assay. The format is functional, organism-based. Summed up: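 Axenic trophozoites were kept in TYI-S-33 with penicillin (100 U/mL) and streptomycin (100 µg/mL) and harvested in log phase. 5000 parasites per well were exposed to a final 8-point two-fold series of 0.39–50 µM, from 10 mM DMSO stocks. Plates were incubated 24–48 h at 37 °C under anaerobic conditions. ATP luminescence viability was read in triplicate. Percent inhibition is given at the highest concentration tested.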

Experiment [2] has as its system Mycobacterium tuberculosis. Nature of the experiment: Antibacterial activity against Mycobacterium tuberculosis H37Rv after 5 days under normoxic condition by resazurin dye-based fluorescence assay. The experiment is classed as functional, organism-based. Summed up: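 H37Rv grown in 7H9/ADC/glycerol/Tyloxapol to mid-exponential phase, diluted to OD600 0.001 (~2 x 10^4 CFU/mL) in 7H9S with serially diluted compound. Incubated 5 days at 37 °C, then resazurin and Tween-80 added. Fluorescence (ex 530/em 590 nm) read after 24 h, normalised to no-drug and no-bacteria wells.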
Background: The colour change of resazurin is a common sign of viable cells or microbes.

The subject of experiment [3] is Trypanosoma brucei brucei. In words: Antiparasitic activity against bloodstream form of Trypanosoma brucei brucei strain 427 after 48 hrs by resazurin dye-based assay. The format is functional, organism-based. Conditions: strain 427, 48 h.

≈ marks a conversion by molar mass, not a printed value.

As for `O=C(NCc1cccc(OC(F)(F)F)c1)c1ncc([N+](=O)[O-])[nH]1`, the IC50 in the experiment with Giardia intestinalis fell in the range of 0.2 to 0.5 µM; in the experiment on Entamoeba histolytica (read-out: IC50) it was 2.2 to 4.5 µM. The MIC against Clostridioides difficile was 4 to 16 µg/mL (≈ 12.1 to 48.5 µM); in experiment [1], more than 32 µg/mL.

Take `Cc1ccc(Cn2c(C)cn3cc([N+](=O)[O-])nc3c2=O)cc1`: the MIC in experiment [2] and in experiment [1] was more than 32 µg/mL in each case. The IC50 in the experiment with Giardia intestinalis was 4.4 µM; with Giardia intestinalis (read-out: pIC50 (converted)) it was 3.98 µM; in the experiment with Entamoeba histolytica (read-out: IC50), 10 µM; in the experiment on Entamoeba histolytica (read-out: pIC50 (converted)) it was 10 µM; in experiment [3] (read-out: IC50), 0.56 µM; in experiment [3] (read-out: pIC50 (converted)), 0.501 µM.

Take `Cc1nc(OCc2cccc(OC(F)(F)F)c2)c2nc([N+](=O)[O-])cn2c1C`: the MIC in experiment [2] and in experiment [1] was more than 32 µg/mL throughout. Further, the IC50 in the experiment on Giardia intestinalis is 3.9 µM; with Giardia intestinalis (read-out: pIC50 (converted)), 3.98 µM; in the experiment with Entamoeba histolytica (read-out: IC50), 27 µM; with Entamoeba histolytica (read-out: pIC50 (converted)), 25.1 µM; in experiment [3] (read-out: IC50), 1.4 µM; in experiment [3] (read-out: pIC50 (converted)), 1.26 µM.

For the compound `Cc1cn2cc([N+](=O)[O-])nc2c(=O)[nH]1`, the MIC in experiment [2] and in experiment [1] was more than 32 µg/mL throughout. The IC50 in the experiment with Giardia intestinalis is 50 µM; in the experiment with Giardia intestinalis (read-out: pIC50 (converted)), 50.1 µM; with Entamoeba histolytica (read-out: IC50), more than 50 µM; with Entamoeba histolytica (read-out: pIC50 (converted)), more than 50.1 µM; in experiment [3] (read-out: IC50) it was 3.6 µM; in experiment [3] (read-out: pIC50 (converted)), 3.98 µM.

On to `CCOC(=O)c1nc([N+](=O)[O-])cn1Cc1ccc(OC(F)(F)F)cc1`, for which the results for the IC50 in the experiment on Giardia intestinalis and in the experiment with Entamoeba histolytica (read-out: IC50) were 2.7 to 7.5 µM and 10 to 45 µM, respectively. Further, the MIC with Clostridioides difficile was 16 to 64 µg/mL (≈ 44.5 to 178 µM); in experiment [1], more than 32 µg/mL.

Turning to `O=C(NCc1ccc(F)cc1)c1ncc([N+](=O)[O-])[nH]1`, the results for the IC50 with Giardia intestinalis and in the experiment with Entamoeba histolytica (read-out: IC50) were 0.2 to 0.5 µM and 2.2 to 4.5 µM, respectively. Further, the MIC was 4 to 16 µg/mL (≈ 15.1 to 60.6 µM) in the experiment on Clostridioides difficile and more than 32 µg/mL in experiment [1].

Consider `Cc1ccc(CNC(=O)c2nc([N+](=O)[O-])c[nH]2)cc1`, for which the IC50 with Giardia intestinalis lay in the range of 0.2 to 0.5 µM; in the experiment on Entamoeba histolytica (read-out: IC50) it was 2.2 to 4.5 µM. Besides, the MIC in the experiment with Clostridioides difficile is 4 to 16 µg/mL (≈ 15.4 to 61.5 µM); in experiment [1] it was more than 32 µg/mL.

For the compound `CC(=O)OCCOc1nc(-c2ccccc2)cn2cc([N+](=O)[O-])nc12`, the IC50 with Giardia intestinalis is 1.9 µM; in the experiment with Giardia intestinalis (read-out: pIC50 (converted)) it was 2 µM; in the experiment on Entamoeba histolytica (read-out: IC50), more than 50 µM; in the experiment on Entamoeba histolytica (read-out: pIC50 (converted)), more than 50.1 µM; in experiment [3] (read-out: IC50), 1.5 µM; in experiment [3] (read-out: pIC50 (converted)), 1.58 µM. In addition, the MIC in experiment [1] is more than 32 µg/mL.

Consider `CNC(=O)c1nc([N+](=O)[O-])cn1Cc1ccc(OC(F)(F)F)cc1`, for which the results for the IC50 in the experiment with Giardia intestinalis and with Entamoeba histolytica (read-out: IC50) were 2.7 to 7.5 µM and 10 to 45 µM, respectively. The results for the MIC (with Clostridioides difficile; in experiment [1]) were 16 to 64 µg/mL (≈ 46.5 to 186 µM) and more than 32 µg/mL, respectively.

Regarding `NC(=O)c1nc([N+](=O)[O-])cn1Cc1ccc(OC(F)(F)F)cc1`, the IC50 was 4.1 to 50 µM in the experiment with Giardia intestinalis and more than 25 µM in the experiment on Entamoeba histolytica (read-out: IC50). Moreover, the values for the MIC (in the experiment with Clostridioides difficile; in experiment [1]) were more than 64 µg/mL and more than 32 µg/mL, respectively.

Take `Cc1cn2cc([N+](=O)[O-])nc2c(=O)n1Cc1cccc(OC(F)(F)F)c1`: the MIC in experiment [2] and in experiment [1] was more than 32 µg/mL each time. For the same compound, the IC50 is 2.8 µM in the experiment on Giardia intestinalis; 2.51 µM in the experiment on Giardia intestinalis (read-out: pIC50 (converted)); 16 µM with Entamoeba histolytica (read-out: IC50); 15.8 µM in the experiment on Entamoeba histolytica (read-out: pIC50 (converted)); 1.1 µM in experiment [3] (read-out: IC50); 1.26 µM in experiment [3] (read-out: pIC50 (converted)).

As for `Cc1ccc(COc2nc(C)cn3cc([N+](=O)[O-])nc23)cc1`, the IC50 is 5.7 µM in the experiment on Giardia intestinalis, 6.31 µM with Giardia intestinalis (read-out: pIC50 (converted)), 30 µM with Entamoeba histolytica (read-out: IC50) and 31.6 µM in the experiment with Entamoeba histolytica (read-out: pIC50 (converted)).

On to `O=c1c2nc([N+](=O)[O-])cn2ccn1Cc1ccccc1`, for which the MIC against Clostridioides difficile was more than 64 µg/mL.

With `Cc1cn2cc([N+](=O)[O-])nc2c(OCc2ccccc2OC(F)(F)F)n1`, the MIC in experiment [2] and in experiment [1] was more than 32 µg/mL each time. The IC50 in the experiment with Giardia intestinalis is 5.7 µM; with Giardia intestinalis (read-out: pIC50 (converted)) it was 6.31 µM; in the experiment on Entamoeba histolytica (read-out: IC50), more than 50 µM; in the experiment with Entamoeba histolytica (read-out: pIC50 (converted)) it was more than 50.1 µM; in experiment [3] (read-out: IC50), 1.2 µM; in experiment [3] (read-out: pIC50 (converted)), 1.26 µM.

Turning to `Cc1ccc(COc2nc(C)c(C)n3cc([N+](=O)[O-])nc23)cc1`, the minimal inhibitory concentration (MIC) in experiment [2] and in experiment [1] was more than 32 µg/mL in each case. Also, the IC50 was 5.8 µM with Giardia intestinalis; 6.31 µM with Giardia intestinalis (read-out: pIC50 (converted)); more than 50 µM in the experiment with Entamoeba histolytica (read-out: IC50); more than 50.1 µM in the experiment on Entamoeba histolytica (read-out: pIC50 (converted)); 2.2 µM in experiment [3] (read-out: IC50); 2.51 µM in experiment [3] (read-out: pIC50 (converted)).

For the origin of these results see ChEMBL document CHEMBL4382237, “Design, Synthesis, and Biological Evaluation of 2-Nitroimidazopyrazin-one/-es with Antitubercular and Antiparasitic Activity” (J Med Chem, 2018).
